In the RNAGym collection of RNA variant scans (doi:10.1038/nmeth.2970) one finds Kd data, which are given here for 38 variants.

The chains are these.
B1: NELF-E aptamer (parent)
chain: CCCAACGACUGCCGAGCGAGAUUACGCUUGAGCGCCCCACUGAGGAUGCCCACGGGCGAUUGGGGCACGG

The variants in this data set derive from B1. Put plainly: HiTS-RAP. To be noted: with NELF-E (Drosophila). The method, boiled down:
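Aptamer DNA templates carrying a T7 promoter and ter site were sequenced on an Illumina GAIIx flowcell, then transcribed in situ by T7 RNA polymerase and halted by GST-Tus (30 minutes, 37°C). Clusters were imaged after 30-minute room-temperature equilibration with NELF-E-mOrange at 0.064 to 1000 nM in HEPES binding buffer, and only the first binding curve was used. Intensities were normalised to sequencing intensity and averaged per sequence. Kd came from weighted Hill fits, keeping fits with variance below 1,000,000.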
For the variant CCCUACGACUGCCGAGCGAGAUUACGCUUGAGCGCCCCACUGAGGAUGCCCAUGGGCGAUUGGGGCACGG, the Kd (in general, the constant that tells how readily two partners part at equilibrium) stood at 3.61 nM.
For CCCUACGACUGCCGAGCGAGAUUACGCUUGAGCACCCCACUGAGGAUGCCCACGGGCGAUUGGGGCACGG, the Kd came out at 6.2 nM.
Regarding CCCUACGACUGCCGAGCGAGAUUACGCUUGAGCGCCCCGCUGAGGAUGCCCACGGGCGAUUGGGGCACGG, the Kd came out at 10.9 nM.
For the variant CCCUACGACUGCCGAGCGAGAUUACGCUUGAGCGCCCCUCUGAGGAUGCCCACGGGCGAUUGGGGCACGG, the Kd was 31.1 nM.
With CCCACCGGCUGCCGAGCGAGAUUACGCUUGAGCGCCCCACUGAGGAUGCCCACGGGCGAUUGGGGCACGG, the Kd was determined as 6.78 nM.
Under CCCACCGCCUGCCGAGCGAGAUUACGCUUGAGCGCCCCACUGAGGAUGCCCACGGGCGAUUGGGGCACGG stands 8.75 nM.
For the variant CCCACCGUCUGCCGAGCGAGAUUACGCUUGAGCGCCCCACUGAGGAUGCCCACGGGCGAUUGGGGCACGG, the Kd was determined as 8.29 nM.
For CCCUACGACUGCCGAGCGAGAUUACGCUUGAGCGCCCCACUGAGGAUGCCCACGGGCGAUUAGGGCACGG, the Kd came out at 13.5 nM.
For the variant CCCUACGACUACCGAGCGAGAUUACGCUUGAGCGCCCCACUGAGGAUGCCCACGGGCGAUUGGGGCACGG, the Kd turned out to be 4.95 nM.
CCCUACGACUUCCGAGCGAGAUUACGCUUGAGCGCCCCACUGAGGAUGCCCACGGGCGAUUGGGGCACGG: the Kd is 6.41 nM.
For CCCUACGACUGCCAAGCGAGAUUACGCUUGAGCGCCCCACUGAGGAUGCCCACGGGCGAUUGGGGCACGG the value was 6 nM; for CCCUACGACUGCCUAGCGAGAUUACGCUUGAGCGCCCCACUGAGGAUGCCCACGGGCGAUUGGGGCACGG, 6.79 nM.
For CCCUACGACUGCCGAGCAAGAUUACGCUUGAGCGCCCCACUGAGGAUGCCCACGGGCGAUUGGGGCACGG the value was 4.13 nM; for CCCUACUACUGCCGAGCGAGAUUACGCUUGAGCGCCCCACUGAGGAUGCCCACGGGCGAUUGGGGCACGG, 6.61 nM; for CCCACCGACUGCCGAGCGAGAUUACGCUUGAGCGCCCCACUGAGGAUGCCCACGGGCGAUUGGGGCACGG, 6.55 nM.
Under CCCUACGACUGCCGAGCGAGUUUACGCUUGAGCGCCCCACUGAGGAUGCCCACGGGCGAUUGGGGCACGG stands 6.22 nM.
With CCCUAGGACUGCCGAGCGAGAUUACGCUUGAGCGCCCCACUGAGGAUGCCCACGGGCGAUUGGGGCACGG, the Kd stood at 5.99 nM.
In the case of CCCUAUGACUGCCGAGCGAGAUUACGCUUGAGCGCCCCACUGAGGAUGCCCACGGGCGAUUGGGGCACGG, the Kd was found to be 6.4 nM.
For the variant CCCUACGACUGCCGAGCGAGAUUACGCUUGAGCGCCCCACUGAGGAUGCCCACGGGCGAUUGGAGCACGG, the Kd turned out to be 10.1 nM.
For CCCUACGACUGCCGAGCGAGAUGACGCUUGAGCGCCCCACUGAGGAUGCCCACGGGCGAUUGGGGCACGG the value was 6.29 nM.
For CCCUACGACUGCCGAGCGAGAUUACGCUUGAGCGCCCCACUGAGGAUGCCCACGAGCGAUUGGGGCACGG the value was 8.55 nM.
For CCCUACGACUGCCGAGCGAGAUUACGCUUGAGCGCCCCACUGAGGAUGCCCACGGGUGAUUGGGGCACGG the value was 5.44 nM; for CCCUACGACUGCCGAGCGAGAUUACGCUUGAGCGCCCUACUGAGGAUGCCCACGGGCGAUUGGGGCACGG, 6.95 nM.
CCCUACGACUGCCGAGUGAGAUUACGCUUGAGCGCCCCACUGAGGAUGCCCACGGGCGAUUGGGGCACGG: the Kd came out at 5.01 nM.
Under CCCUACGACUGCCGAGGGAGAUUACGCUUGAGCGCCCCACUGAGGAUGCCCACGGGCGAUUGGGGCACGG stands 5.58 nM.
Under CCCUACGACUGCCGAGCGAGAUUACGCUUGAGCGCCCCACUGAGGAUGCCCUCGGGCGAUUGGGGCACGG stands 20.1 nM.
In the case of CCCUACGACUGCCGAGCGAGAUUACGCUUGAGCGCCCCACUGAGGAUGCCCGCGGGCGAUUGGGGCACGG, the Kd was 4.05 nM.
On to CCCUACGACUGCCGAGCGAGAUUACGCUUGAGCGCCCCACUGAGGGUGCCCACGGGCGAUUGGGGCACGG, for which the Kd was 58.7 nM.
As for CCCUACGACUGCCGAGCGAGAUUACGCUUGAGCGCCCCACUGGGGAUGCCCACGGGCGAUUGGGGCACGG, the Kd worked out at 40 nM.
Turning to CCCUACGACUGCCGAGCGAGAUUACGCUUGAGCGCCCCACUGAGGAUGCCCACGGGCGAUUGGGGUACGG, the Kd is 5.14 nM.
For CCCACAGACUGCCGAGCGAGAUUACGCUUGAGCGCCCCACUGAGGAUGCCCACGGGCGAUUGGGGCACGG the value was 7.97 nM; for CCCUACGACUGCCGAGCGAUAUUACGCUUGAGCGCCCCACUGAGGAUGCCCACGGGCGAUUGGGGCACGG, 6.62 nM.
As for CCCUACGACUGCCGAUCGAGAUUACGCUUGAGCGCCCCACUGAGGAUGCCCACGGGCGAUUGGGGCACGG, the Kd was 6.93 nM.
For CCCUACGACUGCCGAGCGAGAUUAUGCUUGAGCGCCCCACUGAGGAUGCCCACGGGCGAUUGGGGCACGG the value was 4.95 nM.
CCCUACGACUGCCGAGCGAGAUUAGGCUUGAGCGCCCCACUGAGGAUGCCCACGGGCGAUUGGGGCACGG: the Kd amounted to 5.99 nM.
Under CCCUACGACUGCCGAGCGAGAUUGCGCUUGAGCGCCCCACUGAGGAUGCCCACGGGCGAUUGGGGCACGG stands 6.45 nM; under CCCUACGACUGCGGAGCGAGAUUACGCUUGAGCGCCCCACUGAGGAUGCCCACGGGCGAUUGGGGCACGG, 5.84 nM.
Turning to CCCUACGACUGCUGAGCGAGAUUACGCUUGAGCGCCCCACUGAGGAUGCCCACGGGCGAUUGGGGCACGG, the Kd amounted to 5.19 nM.
